This excerpt belongs to a sample that is enriched for hits.
PostGolgi ctrl: inhibits growth of the yeast control strain. efflux-deficient yeast background strain, growth absorbance A615, 16 h. inhibition, % at 10 µM. 98,000 tested, 5% active
BB579 growth dn: reduces growth of yeast BB579 in restrictive medium; AID 804; 140,000 tested, 0.51% active; inhibition, % at 10 µM; S. cerevisiae BB579 growth, OD615, 48 h;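 active means inhibition above a set limit, 3 SD over the mean compound inhibition, cut at about 44% in these data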
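Test system: DeaD yeast strain BB579 / Buffer or medium: restrictive glucose-based CSMM-D medium / Doses: single 10 µM dose / Schedule: 4 h cell preincubation, 48 h compound exposure, 30 °C humidified / Technique: culture absorbance at 615 nm / Controls: amphotericin B positive control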
PostGolgi yeast: growth inhibition of a yeast mutant, post-Golgi transport screen; post-Golgi transport phenotypic cell assay; inhibition, % at 10 µM; 98,000 tested, 0.9% active;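 further: yeast cells grown in 1536-well plates; yeast grown about 18 h at 30C before absorbance read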
Yeast life ext: extends the lifespan of yeast | S. cerevisiae growth with nicotinamide, OD615; deaD strain in restrictive glucose medium | inhibition of the nicotinamide effect, % at 10 µM | 130,000 tested, 0.68% active | AID 775;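 active means inhibition above a set limit, placed 3 SD over the median of all compounds, cut at about 26% in these data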
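Test system: DeaD-strain S. cerevisiae / Buffer or medium: restrictive glucose medium / Also added: nicotinamide 1.5 mM / Doses: one concentration, 10 µM, DMSO 0.25% / Schedule: 48 h at 30 °C / Signal: OD615 measurement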
Large screens that a line does not name were inactive; ! = repeats disagree. Unless noted, no stated cut-off is given here; in the data, active means inhibition above about 30%; inactive means the rest.

CC(=O)NCCC(=O)Nc1ccc(F)cc1C	PostGolgi ctrl 31.4
CCOC(=O)c1c(NC(=O)CN2CCCCC2)sc2c1CCC(C=O)=C2Cl	PostGolgi yeast 40
Cc1cc(-c2nnc3n2N=C(C(C)(C)C)CS3)n[nH]1	PostGolgi ctrl 34.0
C=CCn1c(Cc2cccs2)nnc1SC/C=C/c1ccccc1	none
Oc1ccc(N=C/C=C/c2cccc(Br)c2)cc1-c1nc2ccccc2s1	none (no result: PostGolgi ctrl, PostGolgi yeast)
COc1ccc(CNC(=O)c2cnn3c(C(F)F)cc(C)nc23)cc1OC	none
O=C(/C=C/c1cccs1)Nc1nc(-c2ccccc2)cs1	PostGolgi ctrl 33.0
CCCSc1nc2c(cnn2-c2ccccc2)c(=O)[nH]1	PostGolgi ctrl 33
OCc1ccnc2c(O)cccc12	BB579 growth dn 54.3
Cc1ccc(C(=O)NC(=S)NCC2CCCO2)cc1 (centres undefined)	Yeast life ext 31.9
COC(=O)[C@@H](NC(=O)O[C@@H]1C(=O)c2ccc(OC)cc2O[C@H]1c1cccc(C(F)(F)F)c1)C(C)C	none (no result: PostGolgi ctrl, PostGolgi yeast)
CCOC(=O)NCC(C#CCN(CC)CC)N(CC)CC (centres undefined)	PostGolgi ctrl 42.4
CCn1c2ccccc2c2nnc(SCC(N)=O)nc21	none
CCn1c2ccccc2c2cc(/C=N/n3cn[nH]c3=S)ccc21	PostGolgi ctrl 42.7
CCCCCCCC[n+]1cccc(C(=O)N(CC)CC)c1	none (no result: PostGolgi ctrl, PostGolgi yeast)
COc1ccc(/C(C)=N/NC(=O)c2ccc(CSc3cccc4cccnc34)cc2)cc1OC	BB579 growth dn 71
Cc1ccc(-n2c(O)c(/C=N/n3cnnc3)c3ccccc3c2=O)cc1	PostGolgi ctrl 34!
O=C(CSc1nc2[nH]ncc2c(=O)[nH]1)N1CCCCC1	none (no result: PostGolgi ctrl, PostGolgi yeast)
Cc1cc(C)cc(Oc2ncnc3c2ncn3Cc2c(Cl)cccc2Cl)c1	PostGolgi ctrl 34.1
COc1cc(S(=O)(=O)NC2CCCCC2C)ccc1Cl (centres undefined)	PostGolgi ctrl 49
CO/N=C(/CS(=O)(=O)Cc1ccccc1Cl)c1ccc(Cl)cc1Cl	PostGolgi ctrl 33
COc1ccc(-c2nn(C)c(=O)c3ccccc23)cc1CNS(C)(=O)=O	PostGolgi ctrl 42
COc1cc(C2/C(=C(/O)c3ccc(F)cc3)C(=O)C(=O)N2CCCC(=O)O)ccc1O (centres undefined)	none
CCN1c2ccccc2-c2nc3ccccc3n2C1c1ccccn1 (centres undefined)	PostGolgi ctrl 40.2
CCCCCCCCCCCCCCCC[n+]1cccc(C(=O)N(CC)CC)c1	BB579 growth dn 101 (no result: PostGolgi ctrl, PostGolgi yeast)
Nc1c(-c2ccccc2)n[nH]c1-c1ccccc1	none
CCC(C)C(=O)Nc1cc(C(=O)OC)cc(C(=O)OC)c1 (centres undefined)	none
O=c1c2cc(Br)cc(Br)c2oc2nc3n(c(=O)c12)CCCS3	PostGolgi ctrl 43
COc1ccc(-c2noc(C3CCCN(S(=O)(=O)c4ccc(C)c(Cl)c4)C3)n2)cc1OC (centres undefined)	none
S=C(c1cn(CCOc2ccccc2)c2ccccc12)N1CCCC1	none
CCOC(=O)c1c(NC(=S)Nc2ccc(Cl)cc2)sc2c1CCN(C)C2	BB579 growth dn 98.3 (no result: PostGolgi ctrl, PostGolgi yeast)
CCn1c(=O)c2c(n3cnnc13)-c1ccccc1CC21CCCCC1	PostGolgi ctrl 56.3
Cc1nn(C(=O)c2cccc([N+](=O)[O-])c2)c(C)c1Sc1ccccc1	none
N#Cc1nc(COc2ccc(Cl)cc2)oc1N1CCCCCC1	PostGolgi ctrl 45.4
COc1ccc(S(=O)(=O)n2nc(-c3cc(OC)c(OC)c(OC)c3)cc2N)cc1OC	none
O=C(NO)c1ccc(C(=O)N(C2CCCCC2)C2CCCCC2)cc1	PostGolgi ctrl 95.6, PostGolgi yeast 101.9
CC(C)[C@@H]1CC[C@@H](C)c2c(-c3ccccc3)n[nH]c21	PostGolgi ctrl 40.7
O=C(CN1CCC(n2nnc3cc(F)ccc32)CC1)N1CCCc2ccccc21	none
C=CCn1c(SCC(=O)N2CCOCC2)nc(O)cc1=O	none
COC(=O)c1nn(-c2ccc3c(c2)OCO3)cc1O	PostGolgi ctrl 37
O=C(CSc1nc(-c2ccccc2)c(-c2ccccc2)[nH]1)NCCN1C(=O)CSC1=O	none
Cn1cccc1/C=N/n1c(-c2ccc(Cl)cc2)n[nH]c1=S	none
CC1=C(C(=O)OCC(C)C)C(c2cc3c(cc2Br)OCO3)NC(=O)N1C (centres undefined)	PostGolgi ctrl 37.7
O=C(Nc1cccc(C(F)(F)F)c1)C(Sc1cccc[n+]1[O-])c1ccccc1 (centres undefined)	BB579 growth dn 58.9 (no result: PostGolgi ctrl, PostGolgi yeast)
Cc1ccc(NC(=S)NCCc2c[nH]c3ccccc23)cc1	none
C=CCn1c(SCC(=O)N2CCCCC2)nc(O)cc1=O	Yeast life ext 48.1
CCOC(=O)c1nnc(-c2ccccc2)nc1Oc1ccccc1Cl	PostGolgi ctrl 31
CCCn1c2ccccc2c2nc3ccccc3nc21	PostGolgi ctrl 40.2
O=S(=O)(c1ccc(Br)s1)N1CCN(c2ncccn2)CC1	none
COc1cc(/C=N/NC(=O)c2cnn3c(C)cc(-c4ccccc4)nc23)ccc1O	PostGolgi ctrl 34.1
Cn1c(SCC(=O)c2ccc(F)cc2)nnc1-c1cnccn1	PostGolgi ctrl 39.0
CN(c1cccc(NC(=O)CN(c2cccc(Cl)c2)S(=O)(=O)c2ccccc2)c1)S(C)(=O)=O	none (no result: PostGolgi ctrl, PostGolgi yeast)
C=CCNC(=O)COc1cc(C)ccc1C	none (no result: PostGolgi ctrl, PostGolgi yeast)
CCN(CC)Cc1c(O)c(Cl)cc2c3c(c(=O)oc12)CCCC3	none
CCCCCn1c(SCc2ccncc2)nc2cc(C(=O)NCc3ccco3)ccc2c1=O	PostGolgi ctrl 43.4
O=C(CSc1nn(-c2ccccc2)c(=S)s1)NC1CCS(=O)(=O)C1 (centres undefined)	none (no result: PostGolgi ctrl, PostGolgi yeast)
Clc1cccc(CON/C=N/c2ncnc3sccc23)c1	PostGolgi ctrl 34.8
Cc1nc2ccc(NC(=O)N3CCSCC3)cc2s1	PostGolgi ctrl 30.9
O=C(O)/C=C/C(=O)NNC(=O)c1cccc(Br)c1	none (no result: PostGolgi ctrl, PostGolgi yeast)
COc1cc(OC)cc(-c2nnc(Nc3nc4c(F)cccc4s3)o2)c1	none
CC1CCCN(C(=S)NCCc2ccccc2)C1 (centres undefined)	PostGolgi ctrl 31.7
Cn1c(=O)c(-c2cc(Br)ccc2N)nc2ccccc21	none
CC(C)P(=O)(c1cccc(C(=O)O)c1)C(C)C	none (no result: PostGolgi ctrl, PostGolgi yeast)
CCCCC(=O)N/N=C/c1ccc(N2CCOCC2)c([N+](=O)[O-])c1	none (no result: PostGolgi ctrl, PostGolgi yeast)

Screens: PubChem, SRMLSC
